Results taken from publication PMC7004556 (Cancer Science, 2020).
“Also recorded” adds a separate entry of the source.

System: patients with advanced solid tumors
Test: Phase I dose escalation: safety and tolerability
Assay type: in vivo, human
Procedure, shortened: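 Patients received a single 1 mg oral dose on cycle 0 day 1, then a washout on days 2-7. Oral once-daily dosing followed in 28-day cycles from day 8-10. Doses were escalated by mTPI design (target DLT rate 25% ± 5%). DLTs were assessed over cycles 0-1 against predefined haematological, non-haematological, calcification and hyperphosphataemia criteria. AEs were coded by MedDRA v20.1 and graded by CTCAE v4.03.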

CNC(=O)n1ccc2cc(Oc3ccnc(NC(=O)c4ccc(C5CCN(CCO)CC5)cc4)c3)c(OCCOC)cc21 [E7090]
Dose‐limiting toxicity (DLT) (1 mg QD to 140 mg QD, cycle 0‐cycle 1): No DLT was observed; also recorded: no DLT were reported | ALT increased, treatment‐related TEAE (60 mg (n = 3), any grade): 1 (33.3) n (%) | Anemia, treatment‐related TEAE (60 mg (n = 3), any grade): 1 (33.3) n (%) | Blood creatinine increased, treatment‐related TEAE (60 mg (n = 3), any grade): 2 (66.7) n (%) | Diarrhea, treatment‐related TEAE (60 mg (n = 3), any grade): 2 (66.7) n (%) | Lipase increased, treatment‐related TEAE (60 mg (n = 3), any grade): 1 (33.3) n (%) | Nausea, treatment‐related TEAE (60 mg (n = 3), any grade): 1 (33.3) n (%) | PPE syndrome, treatment‐related TEAE (60 mg (n = 3), any grade): 1 (33.3) n (%) | Vomiting, treatment‐related TEAE (60 mg (n = 3), any grade): 1 (33.3) n (%) | Anemia, treatment‐related TEAE (100 mg (n = 3), any grade): 1 (33.3) n (%) | Blood ALP increased, treatment‐related TEAE (100 mg (n = 3), any grade): 1 (33.3) n (%) | Blood creatinine increased, treatment‐related TEAE (100 mg (n = 3), any grade): 1 (33.3) n (%) | Hyperphosphatemia, treatment‐related TEAE (100 mg (n = 3), any grade): 3 (100.0) n (%) | Lipase increased, treatment‐related TEAE (100 mg (n = 3), any grade): 1 (33.3) n (%) | Nausea, treatment‐related TEAE (100 mg (n = 3), any grade): 1 (33.3) n (%) | Retinal detachment, treatment‐related TEAE (100 mg (n = 3), any grade): 2 (66.7) n (%) | ALT increased, treatment‐related TEAE (140 mg (n = 3), any grade): 3 (100.0) n (%) | AST increased, treatment‐related TEAE (140 mg (n = 3), any grade): 2 (66.7) n (%) | Anemia, treatment‐related TEAE (140 mg (n = 3), any grade): 1 (33.3) n (%) | Blood ALP increased, treatment‐related TEAE (140 mg (n = 3), any grade): 2 (66.7) n (%) | Blood creatinine increased, treatment‐related TEAE (140 mg (n = 3), any grade): 3 (100.0) n (%) | Diarrhea, treatment‐related TEAE (140 mg (n = 3), any grade): 1 (33.3) n (%) | Dysgeusia, treatment‐related TEAE (140 mg (n = 3), any grade): 2 (66.7) n (%) | Hyperphosphatemia, treatment‐related TEAE (140 mg (n = 3), any grade): 3 (100.0) n (%) | Lipase increased, treatment‐related TEAE (140 mg (n = 3), any grade): 1 (33.3) n (%) | Nausea, treatment‐related TEAE (140 mg (n = 3), any grade): 1 (33.3) n (%) | PPE syndrome, treatment‐related TEAE (140 mg (n = 3), any grade): 1 (33.3) n (%) | Retinal detachment, treatment‐related TEAE (140 mg (n = 3), any grade): 1 (33.3) n (%) | Vomiting, treatment‐related TEAE (140 mg (n = 3), any grade): 1 (33.3) n (%) | ALT increased, treatment‐related TEAE (180 mg (n = 3), any grade): 2 (66.7) n (%) | AST increased, treatment‐related TEAE (180 mg (n = 3), any grade): 2 (66.7) n (%) | Blood creatinine increased, treatment‐related TEAE (180 mg (n = 3), any grade): 1 (33.3) n (%) | Diarrhea, treatment‐related TEAE (180 mg (n = 3), any grade): 3 (100.0) n (%) | Dysgeusia, treatment‐related TEAE (180 mg (n = 3), any grade): 1 (33.3) n (%) | Hyperphosphatemia, treatment‐related TEAE (180 mg (n = 3), any grade): 3 (100.0) n (%) | Lipase increased, treatment‐related TEAE (180 mg (n = 3), any grade): 1 (33.3) n (%) | Nausea, treatment‐related TEAE (180 mg (n = 3), any grade): 1 (33.3) n (%) | PPE syndrome, treatment‐related TEAE (180 mg (n = 3), any grade): 2 (66.7) n (%) | Vomiting, treatment‐related TEAE (180 mg (n = 3), any grade): 1 (33.3) n (%) | ALT increased, treatment‐related TEAE (180 mg (n = 3), ≥Grade 3): 2 (66.7) n (%) | AST increased, treatment‐related TEAE (180 mg (n = 3), ≥Grade 3): 1 (33.3) n (%) | Vomiting, treatment‐related TEAE (180 mg (n = 3), ≥Grade 3): 1 (33.3) n (%) | Blood creatinine increased, treatment‐related TEAE (1‐30 mg (n = 12), any grade): 2 (16.7) n (%) | Lipase increased, treatment‐related TEAE (1‐30 mg (n = 12), any grade): 1 (8.3) n (%) | Nausea, treatment‐related TEAE (1‐30 mg (n = 12), any grade): 1 (8.3) n (%) | Recommended dose for Part 2 (expansion part) (QD): 140 mg | ALT increased, treatment‐related TEAE (Total (N = 24), any grade): 6 (25.0) n (%) | AST increased, treatment‐related TEAE (Total (N = 24), any grade): 4 (16.7) n (%) | Anemia, treatment‐related TEAE (Total (N = 24), any grade): 3 (12.5) n (%) | Blood ALP increased, treatment‐related TEAE (Total (N = 24), any grade): 3 (12.5) n (%) | Blood creatinine increased, treatment‐related TEAE (Total (N = 24), any grade): 9 (37.5) n (%) | Diarrhea, treatment‐related TEAE (Total (N = 24), any grade): 6 (25.0) n (%) | Dysgeusia, treatment‐related TEAE (Total (N = 24), any grade): 3 (12.5) n (%) | Hyperphosphatemia, treatment‐related TEAE (Total (N = 24), any grade): 9 (37.5) n (%) | Lipase increased, treatment‐related TEAE (Total (N = 24), any grade): 5 (20.8) n (%) | Nausea, treatment‐related TEAE (Total (N = 24), any grade): 5 (20.8) n (%) | PPE syndrome, treatment‐related TEAE (Total (N = 24), any grade): 4 (16.7) n (%) | Retinal detachment, treatment‐related TEAE (Total (N = 24), any grade): 3 (12.5) n (%) | Vomiting, treatment‐related TEAE (Total (N = 24), any grade): 3 (12.5) n (%) | ALT increased, treatment‐related TEAE (Total (N = 24), ≥Grade 3): 2 (8.3) n (%) | AST increased, treatment‐related TEAE (Total (N = 24), ≥Grade 3): 1 (4.2) n (%) | Vomiting, treatment‐related TEAE (Total (N = 24), ≥Grade 3): 1 (4.2) n (%) | Maximum tolerated dose (MTD) (daily oral dose of 1‐180 mg): not reached | Drug‐related deaths (in vivo): No drug‐related deaths were reported | Number of AE of hyperphosphatemia (in vivo): nine | Number of AE of retinal detachment (in vivo): three | SAE considered related to the study drug (in vivo): None | TEAE leading to discontinuation of the study drug (in vivo): no TEAE led to discontinuation | TEAE leading to dose reduction: PPE syndrome (in vivo): 2 n | TEAE leading to dose reduction: increased ALT (in vivo): 2 n | TEAE leading to dose reduction: increased AST (in vivo): 1 n | TEAE‐related dose interruption: anorexia (in vivo): 2 n
